Consider eight molecules from PubChem BioAssay AID602213 (Southern Research Specialized Biocontainment Screening …, 2012).

For this experiment, the target named is M1-family alanyl aminopeptidase PfA-M1 (Plasmodium falciparum 3D7). Description: inhibition of malaria M1 alanyl aminopeptidase – biochemical, QFRET, H-Leu-NHMec substrate, set 2, dose response (AID 602213). The settings on record: recombinant PfM1AAP, H-Leu-NHMec fluorogenic cleavage; for inhibition: at 100 µM (top of the series). Put shortly:
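System: purified recombinant PfM1AAP, an M1-family alanyl aminopeptidase of Plasmodium falciparum / Also added: H-Leu-NHMec fluorogenic peptide substrate, 0.1 mM final / Compound: 10 concentrations, 0.2–100 µM, 1:2 steps / Times: 90 min reaction at room temperature / Signal: fluorescence of released NHMec, excitation 370 nm, emission 460 nm / Replication: triplicate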

In general, IC50 refers to the concentration needed to halve the response being measured.

Activity calls are given as the source filed them.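 The calls were made as follows: active = inhibition of 30% or more at any tested concentration; inactive = the rest.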

Turning to `O=C(NCc1ccc(F)cc1)C1CCN(S(=O)(=O)c2ccc(Br)s2)CC1`, the IC50 was 5.05 µM.

For the molecule `O=C(NCc1ccc(Cl)cc1)C1CCN(S(=O)(=O)c2ccc(Br)s2)CC1`, the IC50 is 14.6 µM.

Consider `CC[C@H](C)[C@H](NC(=O)c1ccc(C(C)(C)C)cc1)C(=O)NCc1ccc(Cl)cc1`, for which the inhibition result is “inactive”.

With `O=C(NCc1ccc2c(c1)OCO2)C1CCN(S(=O)(=O)c2ccc(Br)s2)CC1`, the IC50 is 1.54 µM.

Turning to `CC[C@H](C)[C@H](NS(=O)(=O)c1ccc(Br)s1)C(=O)NCc1ccc2c(c1)OCO2`, the inhibition result is “inactive”.

For the molecule `CC[C@H](C)[C@H](NS(=O)(=O)c1ccc(Br)s1)C(=O)NCc1ccc(Cl)cc1`, the inhibition entry was “inactive”.

Take `O=C(NCc1ccccc1)C1CCN(S(=O)(=O)c2ccc(Br)s2)CC1`: the IC50 was 2.26 µM.

`CC[C@H](C)[C@H](NC(=O)c1ccc(C(C)(C)C)cc1)C(=O)NCc1ccc2c(c1)OCO2`: the inhibition result is “inactive”.
